CHT allo act: CHT positive allosteric modulators, primary screen, cell-based, membrane potential dye, choline EC20; CHT-expressing cells; hits give high values; LV-AA mutant CHT in HEK293 cells; B-score at 10 µM; hit rate 0.49% among 310,000; High affinity choline transporter 1 (Homo sapiens), Q9GZV3;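 active means initial fluorescence not abnormally high and integrated response B-score, plate-corrected, over 3 SD above library mean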
Target sequence (Q9GZV3 whole entry, looked up): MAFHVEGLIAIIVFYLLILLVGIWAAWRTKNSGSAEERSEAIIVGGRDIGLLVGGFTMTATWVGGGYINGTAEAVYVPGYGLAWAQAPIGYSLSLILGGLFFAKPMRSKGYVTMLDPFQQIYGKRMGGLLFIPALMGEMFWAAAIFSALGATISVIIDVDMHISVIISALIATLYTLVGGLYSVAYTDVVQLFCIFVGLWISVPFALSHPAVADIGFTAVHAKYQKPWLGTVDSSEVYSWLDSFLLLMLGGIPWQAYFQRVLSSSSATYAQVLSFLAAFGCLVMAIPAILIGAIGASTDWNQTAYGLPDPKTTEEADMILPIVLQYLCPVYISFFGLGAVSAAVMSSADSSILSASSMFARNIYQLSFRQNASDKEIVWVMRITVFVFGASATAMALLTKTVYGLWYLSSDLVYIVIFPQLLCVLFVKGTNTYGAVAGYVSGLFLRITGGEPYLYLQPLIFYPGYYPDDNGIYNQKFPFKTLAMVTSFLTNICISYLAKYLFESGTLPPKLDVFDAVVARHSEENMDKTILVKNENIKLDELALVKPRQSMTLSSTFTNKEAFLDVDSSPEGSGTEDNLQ
PolyA inh: polyadenylation inhibitors in yeast reporter cells, primary screen, luminescence, S. cerevisiae | hit rate 0.02% among 300,000 | S. cerevisiae SKY197-pL101 polyadenylation reporter, beta-gal luminescence; efflux-impaired pdr1/pdr3 knockout yeast; score 100 = 6 SD above DMSO | activity score, % at 12 µM | AID 1875, 2009;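 active means lowest replicate activity score at least 50, where 100 means six control SD above control mean; inconclusive means lowest score under 50 but half or more replicates reach 50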;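 further: yeast exposed to compound for 9 h at 30 °C; higher score means more reporter readthrough which indicates perturbed polyadenylation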
T cruzi inh: inhibitors of intracellular T. cruzi growth, primary screen, luminescence, NIH3T3 host cells; inhibition, % (concentration not given with the values); hit rate 1.4% among 300,000; AID 1885, 2009; T. cruzi beta-gal in NIH3T3, 90 h;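 active means mean inhibition across valid replicates above about 55%, limit read from the data; inconclusive means mean below that limit but half or more replicates reach it; inactive means mean below it, under half of replicates reach it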;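 further: signal also drops with host cell toxicity which is not excluded here; 0% = plate median of DMSO wells and 100% = zero luminescence signal; higher percent means less beta-gal luminescence so fewer parasites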
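System: Mouse NIH/3T3 fibroblasts infected with β-gal-expressing T. cruzi Tulahuen C4 | Quantity: NIH/3T3 cells, 5,000 per well | Reagent: 5000 reporter trypomastigotes per well | Dosing: Compound pinned at 50 nL/well, DMSO | Schedule: 3 h host attachment, then at least 90 h co-culture | Detection: GalScreen luminescence, 60 min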
CHT inh: inhibitors of human choline transporter CHT; High affinity choline transporter 1 (Homo sapiens), Q9GZV3; CHT-expressing cells, membrane potential dye, choline response; hits give low values; B-score at 10 µM; hit rate 0.86% among 310,000;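 active means B-score over 3 SD under the library average, and starting fluorescence ratio not unusually high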;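 further: choline stimulus applied at its EC90 after an EC20 pre-addition; B-score computed on integrated fluorescence ratio after choline addition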
An asterisk follows results filed as active; i = inactive; ? = inconclusive; . = no result shown. An excerpt weighted towards active compounds, which were near 2.6% of everything screened.

SMILES	CHT allo act	PolyA inh	T cruzi inh	CHT inh
Cc1cc2oc(=O)c(CC(=O)NCCCO)c(C)c2c2occ(C(C)(C)C)c12	i	7	1	i
COc1ccc(CNC(=S)Nc2ccc3nc(N4CCOCC4)cc(C)c3c2)cc1	i	5	30	i
CN1CCc2c(sc3c2c(=O)n(-c2ccccc2)c2nnc(SCc4ccccc4)n32)C1	i	-25	71*	i
COc1ccc(S(=O)(=O)Nc2cc3c4c(c2)CCC(=O)N4CCC3)cc1C	i	1	-6	i
O=C(Cc1ccc(Br)cc1)Nc1ncc([N+](=O)[O-])s1	i	-16	60*	i
Cc1cccc(OCC(=O)Nc2ccc3c(c2)nc(CCN2CCN(c4ccccn4)CC2)n3C)c1	i	-1	12	i
CC1=Nc2ccccc2/C1=C/c1sc(=N)n(-c2nccs2)c1O	i	-3	63*	i
CCCN1CCc2c(sc3nc(SCC)n(-c4ccc(OC)cc4)c(=O)c23)C1	.	1	43	.
N#Cc1c(NC(=S)NC(=O)c2ccccc2)sc2c1CCN(CCc1ccccc1)C2	i	11	71*	i
Cc1ccc(S(=O)(=O)N2CCCCC2)cc1NC(=O)Nc1ccc(Cl)cc1Cl	i	.	55*	i
COc1cc(CNc2ccc(N3CCCC3)cc2)ccc1OCc1ccccc1	i	.	.	i
Cc1cc(C)c2nc(N3CCC(C(=O)NCCCN4CC(C)CC(C)C4)CC3)sc2c1 (stereo not given)	i	-1	59*	i
CN(C)CCCNS(=O)(=O)c1ccc(Cl)s1	i	3	11	i
O=C(CN1C(=O)CCC1=O)c1ccc(-c2ccccc2)cc1	i	4	-3	i
Fc1ccccc1C1c2[nH]c3ccccc3c2CCN1Cc1cccn1-c1ncccn1 (stereo not given)	i	-4	77*	i
Oc1c(CN2CCN(c3ccccn3)CC2)cc(Cl)c2cccnc12	i	-51	75*	i
Cc1nc2c(-c3ccc(Cl)cc3)c(C)[nH]n2c(=O)c1Cc1ccccc1	i	-1	63*	i
Cc1ccc(NC(=O)CSC2=NCCN2)cc1	i	8	-9	i
Cc1cc(C)c(NC(=O)CCCN2CCN(C)CC2)c(C)c1	i	-12	2	i
COc1ccc(C(=O)c2ccc(Cl)cc2)cc1	i	-20	-9	i
S=C(NCC1CCCCC1)Nc1ccc(Oc2ccccc2)cc1	i	14	55*	i
Cc1ncc(CN2CCCC(CCC(=O)NCc3ccccc3F)C2)s1 (stereo not given)	i	-11	61*	i
Cc1ccc(CSc2nc3nc(C)cc(C)n3n2)cc1	i	-30	4	i
O=C(Cn1cnc([N+](=O)[O-])n1)N/N=C/c1ccc2ccccc2c1	i	-14	62*	i
Cc1cccc(Cn2c(O)c(N=NC(=S)Nc3ccccc3F)c3ccccc32)c1	i	0	60*	i
SMILES	CHT allo act	PolyA inh	T cruzi inh	CHT inh
N=c1ccn(CC(=O)c2ccc(-c3ccccc3)cc2)cc1	i	-12	58*	i
CN(CC1CCCN(CCc2cccc(C(F)(F)F)c2)C1)C(=O)c1ccco1 (stereo not given)	i	-6	60*	i
CCCCC(=O)NC(c1ccc(N(C)C)cc1)c1ccc2cccnc2c1O (stereo not given)	i	1	57*	i
CN1CCN(c2nc(-c3ccccc3O)nc3ccccc23)CC1	i	-5	43	i
Oc1[nH]c2ccc(Br)cc2c1N=NC(=S)NCC1CCCO1 (stereo not given)	i	21	60*	i
CS(=O)(=O)Nc1ccc(C(=O)Nc2ccc(S(=O)(=O)Nc3nccs3)cc2)cc1	i	15	2	i
OCC1(CCOc2ccccc2)CCN(Cc2nc3ccc(F)cc3[nH]2)CC1	i	-9	-11	i
CC(C)(C)c1ccc(-n2nc(C#N)c(Cl)cc2=O)cc1	.	-46	66*	.
CC(C)(C)c1ccccc1OCCOCCN1CCCCCC1	i	-30	56*	i
Cc1cccc(C(=O)NCC(=O)Nc2ccncc2)c1	i	6	-18	i

Screening data from PubChem.
